Broadly, the IC50 is the midpoint of a concentration-inhibition curve. The low end stands for greater potency, the high end for weaker potency. In general, inhibition refers to the change of the read-out against control, counted positive when it falls. The low end stands for little suppression, the high end for strong suppression.

Consider 28 molecules from ChEMBL document CHEMBL1131295, “Design of peptidomimetics that inhibit the association of phosphatidylinositol 3-kinase with platelet-derived growth factor-beta receptor and possess cellular activity” (J Med Chem, 1998).

Experiment [1] in a line: Binding affinity against p85 C-terminal SH2 domain to platelet-derived growth factor receptor beta using [35S]GST as radioligand. Put shortly: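 Recombinant [35S]-labelled GST-p85 C-terminal SH2 fusion (E. coli, IPTG 1 mM, trans-35S label) binding to bead-bound Sf9-expressed PDGF-β receptor tyrosine kinase domain, prephosphorylated with 1 mM ATP, 10 mM MnCl2, 5 mM MgCl2.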

Experiment [2] concerns the target Proto-oncogene tyrosine-protein kinase Src (Homo sapiens, UniProt P12931). Put plainly: Affinity for SH2 domain of src in Sf9 insect cells.
The target in experiment [3] is Tyrosine-protein kinase ABL1 (Homo sapiens) (UniProt P00519). Put plainly: Affinity for SH2 domain of abl expressed in Sf9 insect cells. Particulars: concentration not given here.
Sequence of Tyrosine-protein kinase ABL1 (Homo sapiens) (P00519 whole entry, the tested form may be a part): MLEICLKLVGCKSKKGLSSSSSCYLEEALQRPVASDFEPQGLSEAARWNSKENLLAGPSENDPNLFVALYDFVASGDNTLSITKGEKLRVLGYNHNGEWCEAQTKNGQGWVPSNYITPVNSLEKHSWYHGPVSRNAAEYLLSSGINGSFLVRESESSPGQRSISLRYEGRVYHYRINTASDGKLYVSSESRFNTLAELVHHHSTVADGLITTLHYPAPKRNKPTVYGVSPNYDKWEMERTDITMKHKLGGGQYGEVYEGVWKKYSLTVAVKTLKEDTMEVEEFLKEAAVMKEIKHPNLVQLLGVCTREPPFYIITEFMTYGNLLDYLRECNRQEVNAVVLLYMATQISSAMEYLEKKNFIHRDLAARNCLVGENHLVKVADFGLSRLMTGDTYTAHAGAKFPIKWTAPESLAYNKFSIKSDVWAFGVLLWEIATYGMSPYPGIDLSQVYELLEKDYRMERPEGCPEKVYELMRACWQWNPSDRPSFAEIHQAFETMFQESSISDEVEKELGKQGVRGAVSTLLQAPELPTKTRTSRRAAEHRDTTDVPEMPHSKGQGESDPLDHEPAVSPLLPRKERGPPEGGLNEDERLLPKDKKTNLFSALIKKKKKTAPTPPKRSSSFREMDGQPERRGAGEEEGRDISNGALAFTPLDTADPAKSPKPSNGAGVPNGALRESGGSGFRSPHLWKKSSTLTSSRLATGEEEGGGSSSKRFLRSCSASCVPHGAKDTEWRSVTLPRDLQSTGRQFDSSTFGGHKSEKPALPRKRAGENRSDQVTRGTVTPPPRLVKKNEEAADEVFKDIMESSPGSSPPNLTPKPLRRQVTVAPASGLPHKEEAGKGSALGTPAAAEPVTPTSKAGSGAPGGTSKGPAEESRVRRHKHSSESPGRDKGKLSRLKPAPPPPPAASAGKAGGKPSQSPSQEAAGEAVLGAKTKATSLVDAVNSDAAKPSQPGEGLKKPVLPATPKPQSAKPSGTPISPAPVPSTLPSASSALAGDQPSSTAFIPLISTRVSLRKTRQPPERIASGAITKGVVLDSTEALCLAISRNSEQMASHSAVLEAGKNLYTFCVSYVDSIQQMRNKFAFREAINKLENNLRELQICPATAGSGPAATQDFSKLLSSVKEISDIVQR

Where a SMILES comes first, the peptide text is derived from it. [ ]: non-standard residue; d: D form. F2Pmp = N[C@@H](Cc1ccc(C(F)(F)P(=O)(O)O)cc1)C(=O)O; Pmp = N[C@@H](Cc1ccc(CP(=O)(O)O)cc1)C(=O)O; pY = N[C@@H](Cc1ccc(OP(=O)(O)O)cc1)C(=O)O; Nle = CCCC[C@H](N)C(=O)O

Sequence of Proto-oncogene tyrosine-protein kinase Src (P12931 2-536 limits assumed): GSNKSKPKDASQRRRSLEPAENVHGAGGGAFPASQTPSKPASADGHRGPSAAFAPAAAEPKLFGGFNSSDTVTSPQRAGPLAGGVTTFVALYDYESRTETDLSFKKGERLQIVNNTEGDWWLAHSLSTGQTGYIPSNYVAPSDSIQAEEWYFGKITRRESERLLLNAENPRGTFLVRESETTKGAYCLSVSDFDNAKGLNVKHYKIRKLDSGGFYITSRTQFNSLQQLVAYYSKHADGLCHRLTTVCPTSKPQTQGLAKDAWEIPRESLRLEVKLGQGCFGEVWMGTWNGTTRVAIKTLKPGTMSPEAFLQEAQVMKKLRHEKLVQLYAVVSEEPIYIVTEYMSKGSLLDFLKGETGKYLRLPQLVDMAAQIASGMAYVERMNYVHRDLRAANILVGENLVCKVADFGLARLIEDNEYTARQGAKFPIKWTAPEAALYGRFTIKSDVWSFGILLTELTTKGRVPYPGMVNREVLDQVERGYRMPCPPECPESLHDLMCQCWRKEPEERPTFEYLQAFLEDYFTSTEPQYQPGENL

In turn, `CSCC[C@H](NC(=O)[C@@H]1CCCN1C(=O)[C@@H](NC(=O)[C@@H](N)Cc1ccc(CP(=O)(O)O)cc1)C(C)C)C(=O)N[C@@H](CC(C)C)C(=O)O` (H-[Pmp]VPML-OH) came in with an IC50 in experiment [1] of 8700 nM. As for `CSCC[C@H](NC(=O)[C@H](CC(=O)O)NC(=O)[C@H](CCSC)NC(=O)[C@@H](N)Cc1ccc(OP(=O)(O)O)cc1)C(=O)N[C@@H](CO)C(=O)O` (H-[pY]MDMS-OH), in experiment [1], the IC50 turned out to be 520 nM. For `CCCCCNC(=O)C(C)NC(=O)[C@@H](NC(=O)[C@H](Cc1ccc(OP(=O)(O)O)cc1)NC(C)=O)C(C)C` (single isomer, unassigned), the IC50 in experiment [1] is 4560 nM. This IC50 lies about 8.8-fold higher than the previous one. The same measure, in the same setting: with `CCCCN(CCCC)C(=O)[C@H](C)NC(=O)[C@@H](NC(=O)[C@H](Cc1ccc(OP(=O)(O)O)cc1)NC(C)=O)C(C)C` the figure was 5700 nM; with `CCCCCCN(CCCCCC)C(=O)[C@H](C)NC(=O)[C@@H](NC(=O)[C@H](Cc1ccc(OP(=O)(O)O)cc1)NC(C)=O)C(C)C`, 2500 nM. In experiment [1], `CCCCCN(CCCCC)C(=O)[C@@H](C)NC(=O)[C@@H](NC(=O)[C@H](Cc1ccc(OP(=O)(O)O)cc1)NC(C)=O)C(C)C` showed an IC50 of 220 nM.

Turning to `CCCC[C@H](NC(=O)[C@@H]1CCCN1C(=O)[C@@H](NC(=O)[C@@H](N)Cc1ccc(OP(=O)(O)O)cc1)C(C)C)C(=O)N[C@@H](CC(C)C)C(=O)O` (H-[pY]VP[Nle]L-OH), the IC50 in experiment [1] was 1360 nM; in experiment [2] it was over 10 µM. `CSCC[C@H](NC(=O)[C@@H]1CCCN1C(=O)[C@@H](NC(=O)[C@H](Cc1ccc(OP(=O)(O)O)cc1)NC(C)=O)C(C)C)C(=O)N[C@@H](CC(C)C)C(N)=O` (Ac-[pY]VPML-NH2) registered an IC50 in experiment [1] of 160 nM.

`CCCCN(CCCC)C(=O)[C@@H](C)NC(=O)[C@@H](NC(=O)[C@H](Cc1ccc(OP(=O)(O)O)cc1)NC(C)=O)C(C)C` yielded an IC50 in experiment [1] of 478 nM. With `CC(=O)N[C@@H](Cc1ccc(OP(=O)(O)O)cc1)C(=O)N[C@H](C(=O)N[C@H](C)C(=O)NCCc1ccccc1)C(C)C`, in experiment [1], the IC50 worked out at 37600 nM. In experiment [1], `CSCC[C@H](NC(=O)[C@@H]1CCCN1C(=O)[C@@H](NC(=O)[C@H](Cc1ccc(C(F)(F)P(=O)(O)O)cc1)NC(C)=O)C(C)C)C(N)=O` (Ac-[F2Pmp]VPM-NH2) yielded an IC50 of 1450 nM. Still for that read-out and setting: with `CCCCCN(CCCCC)C(=O)[C@H](C)NC(=O)[C@@H](NC(=O)[C@H](Cc1ccc(OP(=O)(O)O)cc1)NC(C)=O)C(C)C` the figure was 3320 nM. As for `CCCCCCCCN(CCCCCCCC)C(=O)[C@H](C)NC(=O)[C@@H](NC(=O)[C@H](Cc1ccc(OP(=O)(O)O)cc1)NC(C)=O)C(C)C`, the IC50 in experiment [1] is 3470 nM. In turn, `CCCCCNC(=O)[C@H](C)NC(=O)[C@@H](NC(=O)[C@H](Cc1ccc(OP(=O)(O)O)cc1)NC(C)=O)C(C)C` came in with an IC50 in experiment [1] of 16100 nM. For `CSCC[C@H](NC(=O)[C@@H]1CCCN1C(=O)[C@@H](NC(=O)[C@@H](N)Cc1ccc(C(F)(F)P(=O)(O)O)cc1)C(C)C)C(=O)N[C@@H](CC(C)C)C(=O)O` (H-[F2Pmp]VPML-OH), the IC50 in experiment [1] came to 945 nM. As to `CC(=O)N[C@@H](Cc1ccc(OP(=O)(O)O)cc1)C(=O)N[C@H](C(=O)N[C@H](C)C(=O)NCCC1CCCCC1)C(C)C`, in experiment [1], the IC50 came to 19000 nM. Molecule `CSCC[C@H](NC(=O)[C@@H]1CCCN1C(=O)[C@@H](NC(=O)[C@@H](N)Cc1ccc(OP(=O)(O)O)cc1)C(C)C)C(=O)N[C@@H](CC(C)C)C(N)=O` (H-[pY]VPML-NH2) showed an IC50 in experiment [1] of 400 nM. As to `CSCC[C@H](NC(=O)[C@@H]1CCCN1C(=O)[C@@H](NC(=O)[C@@H](N)Cc1ccc(OP(=O)(O)O)cc1)C(C)C)C(=O)N[C@@H](CC(C)C)C(=O)O` (H-[pY]VPML-OH), the IC50 in experiment [1] turned out to be 445 nM; in experiment [2] it was 12.7 µM. Also, in experiment [3], the inhibition stood at 60%. On to `CSCC[C@H](NC(=O)[C@@H]1CCCN1C(=O)[C@@H](NC(=O)[C@H](Cc1ccc(OP(=O)(O)O)cc1)NC(C)=O)C(C)C)C(=O)N[C@@H](CC(C)C)C(=O)O` (Ac-[pY]VPML-OH), for which the IC50 was found to be 180 nM in experiment [1] and 5.9 µM in experiment [2].

In experiment [1], `CSCC[C@H](NC(=O)[C@@H]1CCCN1C(=O)[C@@H](NC(=O)[C@@H](N)Cc1ccc(OP(=O)(O)O)cc1)C(C)C)C(N)=O` (H-[pY]VPM-NH2) came in with an IC50 of 485 nM.

In experiment [1], `CC(=O)N[C@@H](Cc1ccc(OP(=O)(O)O)cc1)C(=O)N[C@H](C(=O)N[C@@H](C)C(=O)NCCc1ccccc1)C(C)C` returned a half-maximal inhibitory concentration (IC50) of over 100000 nM.

As to `CC(=O)N[C@@H](Cc1ccc(OP(=O)(O)O)cc1)C(=O)N[C@H](C(=O)N[C@@H](C)C(=O)NCCC1CCCCC1)C(C)C`, the IC50 in experiment [1] was over 100000 nM. In the case of `CSCC[C@H](NC(=O)[C@@H]1CCCN1C(=O)[C@@H](NC(=O)[C@@H](N)Cc1ccc(OP(=O)(O)O)cc1)C(C)C)C(=O)O` (H-[pY]VPM-OH), the IC50 in experiment [1] was found to be 6850 nM. Consider `CCCCCCN(CCCCCC)C(=O)[C@@H](C)NC(=O)[C@@H](NC(=O)[C@H](Cc1ccc(OP(=O)(O)O)cc1)NC(C)=O)C(C)C`, for which the IC50 in experiment [1] was 76 nM. `CCCCCCN(CCCCCC)C(=O)[C@H](C)NC(=O)[C@@H](NC(=O)[C@H](Cc1ccc(C(F)(F)P(=O)(O)O)cc1)NC(C)=O)C(C)C`: the IC50 in experiment [1] was determined as 446 nM. This IC50 is about 5.9-fold higher than that of the molecule before. On to `CCCCN(CC(N)=O)C(=O)[C@@H](C)NC(=O)[C@@H](NC(=O)[C@H](Cc1ccc(OP(=O)(O)O)cc1)NC(C)=O)C(C)C`, for which the IC50 in experiment [1] is 2500 nM. Molecule `CSCC[C@H](NC(=O)[C@@H]1CCCN1C(=O)[C@@H](NC(=O)[C@H](Cc1ccc(OP(=O)(O)O)cc1)NC(C)=O)C(C)C)C(N)=O` (Ac-[pY]VPM-NH2) displayed an IC50 in experiment [1] of 264 nM.

On to `CCCCCN(CCCCC)C(=O)[C@H](C)NC(=O)[C@@H](NC(=O)[C@H](Cc1ccc(C(F)(F)P(=O)(O)O)cc1)NC(C)=O)C(C)C`, for which, in experiment [1], the IC50 turned out to be 372 nM.
